In ChEMBL document CHEMBL1133976, “Orally bioavailable, indole-based nonpeptide GnRH receptor antagonists with high potency and functional activity” (Bioorg Med Chem Lett, 2001):

Tests used:
[1] = molecular target: T1, Gonadotropin-releasing hormone receptor (Homo sapiens, UniProt P30968); assay: Binding inhibition towards human pituitary gonadotropin-releasing hormone receptor using [125I]buserelin.
T1 sequence (P30968 whole entry): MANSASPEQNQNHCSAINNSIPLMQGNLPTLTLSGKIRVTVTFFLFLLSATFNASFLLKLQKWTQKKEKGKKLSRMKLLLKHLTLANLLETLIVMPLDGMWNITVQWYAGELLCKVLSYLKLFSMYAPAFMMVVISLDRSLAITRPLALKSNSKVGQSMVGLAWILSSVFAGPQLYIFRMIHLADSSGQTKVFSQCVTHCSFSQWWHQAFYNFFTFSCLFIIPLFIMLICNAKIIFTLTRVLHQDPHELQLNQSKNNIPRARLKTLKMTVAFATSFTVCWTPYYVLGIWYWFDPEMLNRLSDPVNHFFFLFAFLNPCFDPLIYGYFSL
Summary of the method: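 Competition binding against the agonist radioligand [125I]buserelin at human pituitary GnRH receptor, run in the presence of 0.1% BSA; IC50 reported in nM.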

[2] = molecular target: T1, Gonadotropin-releasing hormone receptor; assay: In vitro functional antagonism via inhibition of GnRH-stimulated phosphatidylinositol (PI) hydrolysis in cloned Chinese hamster ovary (CHO) cells stably expressing the human GnRH receptor.; assay type: cell-based
Summary of the method: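 Functional antagonism read as inhibition of GnRH-stimulated phosphatidylinositol hydrolysis in cloned CHO cells stably expressing human GnRH receptor; IC50 reported in nM.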

[3] = Oral bioavailability in dog; assay type: ADME, organism-based, Canis lupus familiaris; conditions: in vivo
[4] = Oral bioavailability in rat; assay type: ADME, organism-based; conditions: in vivo
[5] = Oral bioavailability in Rhesus monkey; assay type: ADME, organism-based, Macaca mulatta; conditions: in vivo

For Cc1cc(C)cc(-c2[nH]c3ccc(C(C)(C)C(=O)N4CC5CCC4CC5)cc3c2[C@H](C)CNCCc2ccc(=O)n(C)c2)c1, which IC50 [1] is on record?
Its IC50 is 0.2 nM.

What about the IC50 [2] of the same molecule?
The IC50 was 1.4 nM.

What does the source list for Cc1cc(C)cc(-c2[nH]c3ccc(C(C)(C)C(=O)N4CCC5(CC4)OCCO5)cc3c2[C@H](C)CNCCCCc2ccncc2)c1?
IC50 [1]: 0.6 nM; IC50 [2]: 66 nM

What does the source list for Cc1cc(C)cc(-c2[nH]c3ccc(C(C)(C)C(=O)N4CC5CCC4CC5)cc3c2[C@H](C)CNCCCCc2ccncc2)c1?
bioavailability [3]: 7%; bioavailability [4]: 14%; IC50 [1]: 1 nM; IC50 [2]: 2.8 nM

Which IC50 [1] does the source give for Cc1cc(C)cc(-c2[nH]c3ccc(C(C)(C)C(=O)N4CCN(C(=O)OC(C)(C)C)CC4)cc3c2[C@H](C)CNCCCCc2ccncc2)c1 here?
Its IC50 is 6.1 nM.

What about the IC50 [2] of the same molecule?
The IC50 was 220 nM.

For COCn1cc(CCNC[C@@H](C)c2c(-c3cc(C)cc(C)c3)[nH]c3ccc(C(C)(C)C(=O)N4CC5CCC4CC5)cc23)ccc1=O, which IC50 [1] is on record?
Its IC50 is 0.4 nM.

And the IC50 [2]?
Its IC50 is 3.9 nM.

With CCS(=O)(=O)N1CCN(C(=O)C(C)(C)c2ccc3[nH]c(-c4cc(C)cc(C)c4)c([C@H](C)CNCCCCc4ccncc4)c3c2)CC1 as the molecule, how does the IC50 [1] read?
The IC50 was 4.4 nM.

What about the IC50 [2] of the same molecule?
The IC50 was 124 nM.

Which results are given for Cc1cc(C)cc(-c2[nH]c3ccc(C(C)(C)C(=O)N4C5CCCCC5C5CCCCC54)cc3c2[C@H](C)CNCCCCc2ccncc2)c1 (some centres undefined)?
IC50 [1]: 21 nM; IC50 [2]: 31 nM

With Cc1cc(C)cc(-c2[nH]c3ccc(C(C)(C)C(=O)N4CC5CCC4CC5)cc3c2[C@H](C)CNCCc2cccn(C)c2=O)c1 as the molecule, how does the IC50 [1] read?
Its IC50 is 5.3 nM.

And the IC50 [2]?
The IC50 was 82 nM.

For Cc1cc(C)cc(-c2[nH]c3ccc(C(C)(C)C(=O)N4CCC(C)(C)CC4)cc3c2[C@H](C)CNCCCCc2ccncc2)c1, which IC50 [1] is on record?
Its IC50 is 1.3 nM.

What about the IC50 [2] of the same molecule?
The IC50 was 39 nM.

Which bioavailability [3] does the source give for Cc1cc(C)cc(-c2[nH]c3ccc(C(C)(C)C(=O)N4CC5CCC4CC5)cc3c2[C@H](C)CNCCc2ccncc2)c1 here?
Its bioavailability is 25%.

And the bioavailability [4]?
The bioavailability was 8%.

What about the IC50 [1] of the same molecule?
The IC50 was 0.6 nM.

What about the bioavailability [5] of the same molecule?
The bioavailability was 21%.

And the IC50 [2]?
The IC50 was 7.2 nM.

Which IC50 [1] does the source give for COc1ccc(CCNC[C@@H](C)c2c(-c3cc(C)cc(C)c3)[nH]c3ccc(C(C)(C)C(=O)N4CC5CCC4CC5)cc23)cn1 here?
Its IC50 is 1 nM.

What about the IC50 [2] of the same molecule?
The IC50 was 11 nM.

With Cc1cc(C)cc(-c2[nH]c3ccc(C(C)(C)C(=O)N4C[C@H]5CC[C@@H]4C5)cc3c2[C@H](C)CNCCCCc2ccncc2)c1 as the molecule, how does the IC50 [1] read?
Its IC50 is 1 nM.

What about the IC50 [2] of the same molecule?
Its IC50 is 4 nM.

Which IC50 [1] does the source give for Cc1cc(C)cc(-c2[nH]c3ccc(C(C)(C)C(=O)N4C[C@@H]5CC[C@H]4C5)cc3c2[C@H](C)CNCCCCc2ccncc2)c1 here?
Its IC50 is 0.4 nM.

What about the IC50 [2] of the same molecule?
The IC50 was 8.7 nM.

Which results are given for Cc1cc(C)cc(-c2[nH]c3ccc(C(C)(C)C(=O)N4CC5CCC(CC5)C4)cc3c2[C@H](C)CNCCCCc2ccncc2)c1?
IC50 [1]: 2.1 nM; IC50 [2]: 13 nM

What does the source list for Cc1cc(C)cc(-c2[nH]c3ccc(C(C)(C)C(=O)N(CC(C)C)CC(C)C)cc3c2[C@H](C)CNCCCCc2ccncc2)c1?
IC50 [1]: 5.6 nM; IC50 [2]: 14 nM

What does the source list for Cc1cc(C)cc(-c2[nH]c3ccc(C(C)(C)C(=O)N4C[C@H]5CC[C@@H]4C5)cc3c2[C@H](C)CNCCc2ccncc2)c1?
bioavailability [3]: 8.5%; IC50 [1]: 1.2 nM; IC50 [2]: 1.9 nM

Which results are given for Cc1cc(C)cc(-c2[nH]c3ccc(C(C)(C)C(=O)N4C5CCC4CC5)cc3c2[C@H](C)CNCCCCc2ccncc2)c1?
IC50 [1]: 0.7 nM; IC50 [2]: 5.7 nM

What does the source list for Cc1cc(C)cc(-c2[nH]c3ccc(C(C)(C)C(=O)N4CCC5(CCCC5)CC4)cc3c2[C@H](C)CNCCCCc2ccncc2)c1?
IC50 [1]: 2.7 nM; IC50 [2]: 93 nM

For Cc1cc(C)cc(-c2[nH]c3ccc(C(C)(C)C(=O)N4CC5CCC4CC5)cc3c2[C@H](C)CNCCc2cccnc2)c1, which bioavailability [3] is on record?
Its bioavailability is 12%.

What about the IC50 [1] of the same molecule?
Its IC50 is 0.6 nM.

And the IC50 [2]?
The IC50 was 2.6 nM.

For Cc1cc(C)cc(-c2[nH]c3ccc(C(C)(C)C(=O)N4C5CCC4CC5)cc3c2CCNCCCCc2ccncc2)c1, which IC50 [1] is on record?
The IC50 was 1.4 nM.

For Cc1cc(C)cc(-c2[nH]c3ccc(C(C)(C)C(=O)N4C[C@H]5CCCC[C@H]5C4)cc3c2[C@H](C)CNCCCCc2ccncc2)c1, which IC50 [1] is on record?
The IC50 was 1.4 nM.

And the IC50 [2]?
The IC50 was 66 nM.

With Cc1cc(C)cc(-c2[nH]c3ccc(C(C)(C)C(=O)N4CC5CCC4CC5)cc3c2[C@H](C)CNCCC2CCC(=O)N(C)C2)c1 (some centres undefined) as the molecule, how does the IC50 [1] read?
Its IC50 is 0.4 nM.

What about the IC50 [2] of the same molecule?
Its IC50 is 8.2 nM.

For Cc1cc(C)cc(-c2[nH]c3ccc(C(C)(C)C(=O)N4C5CCCC4CC5)cc3c2[C@H](C)CNCCCCc2ccncc2)c1, which IC50 [1] is on record?
The IC50 was 0.8 nM.

What about the IC50 [2] of the same molecule?
Its IC50 is 8.8 nM.

Which results are given for Cc1cc(C)cc(-c2[nH]c3ccc(C(C)(C)C(=O)N4CC5CCC4CC5)cc3c2[C@H](C)CNCCc2cc(C)c(=O)n(C)c2)c1?
bioavailability [3]: 35%; IC50 [1]: 0.6 nM; bioavailability [5]: 4%; IC50 [2]: 4 nM

Which results are given for Cc1cc(C)cc(-c2[nH]c3ccc(C(C)(C)C(=O)N4CC5CCC4CC5)cc3c2[C@H](C)CNCCc2ccc(O)nc2)c1?
IC50 [1]: 0.3 nM; IC50 [2]: 1 nM

Which IC50 [1] does the source give for Cc1cc(C)cc(-c2[nH]c3ccc(C(C)(C)C(=O)N4CC5(C)CC4CC(C)(C)C5)cc3c2[C@H](C)CNCCCCc2ccncc2)c1 (some centres undefined) here?
The IC50 was 4.8 nM.

And the IC50 [2]?
Its IC50 is 6.4 nM.

Which results are given for Cc1cc(C)cc(-c2[nH]c3ccc(C(C)(C)C(=O)N4CC5CCCC4C5)cc3c2[C@H](C)CNCCCCc2ccncc2)c1 (some centres undefined)?
IC50 [1]: 4.8 nM; IC50 [2]: 6.8 nM

Which results are given for Cc1cc(C)cc(-c2[nH]c3ccc(C(C)(C)C(=O)N4CC(C)(C)C4)cc3c2[C@H](C)CNCCCCc2ccncc2)c1?
IC50 [1]: 0.7 nM; IC50 [2]: 21 nM

Which results are given for Cc1cc(C)cc(-c2[nH]c3ccc(C(C)(C)C(=O)N4C5CCC4CC5)cc3c2[C@H](C)CNCCc2ccncc2)c1?
bioavailability [3]: 14%; bioavailability [4]: 23%; IC50 [1]: 0.8 nM; bioavailability [5]: 6.4%; IC50 [2]: 7 nM
